Assay results published in ChEMBL document CHEMBL1123658, “1-(2-pyridinyl)piperazine derivatives with antianaphylactic, antibronchospastic, and mast cell stabilizing activities” (J Med Chem, 1987).

Columns and labels:
Rattus norvegicus [1] = assay: Inhibition of mast cell degranulation was assessed in female albino rats at a dose of 42 umol/kg iv; assay type: functional
Rattus norvegicus [2] = assay: Rat PCA Test(50% inhibition of spot areas)in the female albino rats after (ip) administration in 10% aqueous acacia gum; value ranges from 14-22; assay type: functional; details: read-out: ID50 (the source's name)
In short: (§1)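 Female albino rats (200–250 g) received intradermal ventral injections of rat anti-egg-albumin antiserum; donors were raised with egg albumin im plus H. pertussis ip, and serum was taken at 12 days. 24 h later, compound was given ip in 10% acacia gum (10 mL/kg), 10 rats/group. Challenge 30 min later was iv 0.3% egg albumin plus 1% Evans blue. Blued areas were measured 30 min after challenge.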

[3] = In vivo toxic effect was determined in mouse after intraperitoneal administration with 10% aqueous acacia gum; value ranges from 0.50-0.84; assay type: toxicity, organism-based; details: ip
In short: (§2)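 Female albino mice (20-30 g), 10 animals per dose, dosed intraperitoneally with compound in solution or suspension; compounds tested as salts unless noted. Mortality was recorded over 7 days.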

[4] = In vivo toxic effect was determined in mouse after intraperitoneal administration with 10% aqueous acacia gum; value ranges from 0.61-0.99; assay type: toxicity, organism-based; details: ip; in short: as §2
[5] = In vivo toxic effect was determined in mouse after oral administration with 10% aqueous acacia gum; value ranges from 0.77-1.28; assay type: toxicity, organism-based
In short: (§3)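 Female albino mice, 20-30 g. Compound given orally as solution or suspension in 10% aqueous acacia gum, 10 animals per dose. Deaths recorded over 7 days.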

Cavia porcellus = assay: Antibronchospatic activity determined by histamine stimulated bronchospasm inhibition in guinea pigs after(i.v.) administration; assay type: functional, Bronchiole
In short: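 Guinea pigs, Konzett–Rössler preparation. Bronchospasm was induced with histamine. Compound was given iv (1 mL/kg) 1 min before the agonist, dissolved in saline or saline with slight excess HCl or CH3SO3H (pH 3.5–4). Three doses were tested in duplicate, chosen to give 20–90% inhibition. ID75 was read graphically from log dose–response curves.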

Rattus norvegicus [6] = assay: Rat PCA Test(50% inhibition of spot areas)in the female albino rats after (ip) administration in 10% aqueous acacia gum; value ranges from 34-42; assay type: functional; details: read-out: ID50 (the source's name); in short: as §1
Rattus norvegicus [7] = assay: Inhibition of mast cell degranulation was assessed in female albino rats at a dose of 26 umol/kg iv; assay type: functional
[8] = In vivo toxic effect was determined in mouse after oral administration with 10% aqueous acacia gum; value ranges from 0.53-0.84; assay type: toxicity, organism-based
[9] = In vivo toxic effect was determined in mouse after intraperitoneal administration with 10% aqueous acacia gum; value ranges from 0.27-0.50; assay type: toxicity, organism-based; details: ip; in short: as §2
[10] = In vivo toxicity in mouse after oral administration with 10% aqueous acacia gum; assay type: organism-based; in short: as §3
Rattus norvegicus [11] = assay: Rat PCA Test(50% inhibition of spot areas)in the female albino rats after oral administration in 10% aqueous acacia gum; assay type: functional; details: read-out: ID50 (the source's name)
In short: (§4)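 Female rats (200-250 g) were passively sensitized by ventral intradermal anti-egg-albumin antiserum. This was raised in rats by intramuscular 1% egg albumin plus ip H. pertussis vaccine, with serum taken at 12 days. After 24 h, groups of 10 were dosed orally with compound or vehicle (10 mL/kg). At 60 min, iv challenge used 0.3% egg albumin with 1% Evans blue. Blued areas were measured after 30 min.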

Rattus norvegicus [12] = assay: Rat PCA Test(50% inhibition of spot areas)in the female albino rats after (ip) administration in 10% aqueous acacia gum;Value ranges from(44-250); assay type: functional; details: read-out: ID50 (the source's name)
In short: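 Antiserum came from female rats given 1% egg albumin in 0.9% NaCl intramuscularly plus Haemophilus pertussis vaccine (2 × 10^10 organisms) intraperitoneally, and was collected 12 days later. Recipient rats (200-250 g) got it intradermally at a ventral site. After 24 h, groups of 10 received vehicle or compound ip. At 30 min they were challenged iv with 0.3% egg albumin plus 1% Evans blue. Blued skin areas were measured 30 min later.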

Mus musculus = assay: In vivo toxic effect was determined in mouse after intraperitoneal administration with 10% aqueous acacia gum; NA means poorly absorbed; assay type: toxicity, organism-based; details: ip; in short: as §2
[13] = In vivo toxic effect was determined in mouse after intraperitoneal administration with 10% aqueous acacia gum; value ranges from 0.89-1.63; assay type: toxicity, organism-based; details: ip; in short: as §2
[14] = In vivo toxic effect was determined in mouse after oral administration with 10% aqueous acacia gum; value ranges from 1.19-2.07; assay type: toxicity, organism-based; in short: as §3
Rattus norvegicus [15] = assay: Rat PCA Test(50% inhibition of spot areas)in the female albino rats after (ip) administration in 10% aqueous acacia gum; value ranges from 66-231; assay type: functional; details: read-out: ID50 (the source's name); in short: as §1
[16] = In vivo toxic effect was determined in mouse after intraperitoneal administration with 10% aqueous acacia gum; value ranges from 1.02-1.35; assay type: toxicity, organism-based; details: ip; in short: as §2
[17] = In vivo toxic effect was determined in mouse after oral administration with 10% aqueous acacia gum;Value ranges from(5.68-7.37); assay type: toxicity, organism-based; in short: as §3
Rattus norvegicus [18] = assay: Rat PCA Test(50% inhibition of spot areas)in the female albino rats after (ip) administration in 10% aqueous acacia gum; assay type: functional; details: read-out: ID50 (the source's name); in short: as §1
[19] = In vivo toxic effect was determined in mouse after intraperitoneal administration with 10% aqueous acacia gum; value ranges from 0.88-1.56; assay type: toxicity, organism-based; details: ip; in short: as §2
Rattus norvegicus [20] = assay: Rat PCA Test(50% inhibition of spot areas)in the female albino rats after (ip) administration in 10% aqueous acacia gum; value ranges from 213-612; assay type: functional; details: read-out: ID50 (the source's name); in short: as §1
[21] = In vivo toxic effect was determined in mouse after intraperitoneal administration with 10% aqueous acacia gum; value ranges from 0.28-0.52; assay type: toxicity, organism-based; details: ip; in short: as §2
[22] = In vivo toxic effect was determined in mouse after oral administration with 10% aqueous acacia gum; value ranges from 0.41-0.93; assay type: toxicity, organism-based
Rattus norvegicus [23] = assay: Inhibition of mast cell degranulation was assessed in female albino rats at a dose of 22 umol/kg iv; assay type: functional
[24] = In vivo toxic effect was determined in mouse after intraperitoneal administration with 10% aqueous acacia gum; value ranges from 0.53-0.97; assay type: toxicity, organism-based; details: ip; in short: as §2
[25] = In vivo toxic effect was determined in mouse after oral administration with 10% aqueous acacia gum; value ranges from 0.66-1.27; assay type: toxicity, organism-based
Rattus norvegicus [26] = assay: Rat PCA Test(50% inhibition of spot areas)in the female albino rats after (ip) administration in 10% aqueous acacia gum; value ranges from 23-40; assay type: functional; details: read-out: ID50 (the source's name); in short: as §1
Rattus norvegicus [27] = assay: Rat PCA Test(50% inhibition of spot areas)in the female albino rats after oral administration in 10% aqueous acacia gum; value ranges from 88-129; assay type: functional; details: read-out: ID50 (the source's name); in short: as §4
Rattus norvegicus [28] = assay: Rat PCA Test(50% inhibition of spot areas)in the female albino rats after oral administration in 10% aqueous acacia gum; value ranges from 99-191; assay type: functional; details: read-out: ID50 (the source's name); in short: as §4
[29] = In vivo toxic effect was determined in mouse after oral administration with 10% aqueous acacia gum; value ranges from 1.75-2.99; assay type: toxicity, organism-based; in short: as §3
[30] = In vivo toxic effect was determined in mouse after intraperitoneal administration with 10% aqueous acacia gum; value ranges from 0.30-0.61; assay type: toxicity, organism-based; details: ip; in short: as §2
Rattus norvegicus [31] = assay: Rat PCA Test(50% inhibition of spot areas)in the female albino rats after (ip) administration in 10% aqueous acacia gum; value ranges from 42-79; assay type: functional; details: read-out: ID50 (the source's name); in short: as §1
Rattus norvegicus [32] = assay: Inhibition of mast cell degranulation was assessed in female albino rats at a dose of 23 umol/kg iv; assay type: functional

SMILES: Cc1cc(C)c(C)c(NC(=O)CCN2CCN(c3ccccn3)CC2)c1C.Cl.Cl
- inhibition in vivo at 42 µmol/kg (Rattus norvegicus [1]): 2%
- ED50 (Rattus norvegicus [2]): 18 µmol/kg
- LD50 [3]: 570 µmol/kg

SMILES: CCOc1ccc(NC(=O)CCN2CCN(c3ccccn3)CC2)cc1.Cl.Cl
- LD50 [4]: 690 µmol/kg
- LD50 [5]: 920 µmol/kg
- ID75 (Cavia porcellus): 0.14 µM/kg
- ED50 (Rattus norvegicus [6]): 37 µmol/kg
- inhibition in vivo at 26 µmol/kg (Rattus norvegicus [7]): 0%

SMILES: COc1cccc(N2CCN(CCC(=O)Nc3ccccc3N)CC2)n1.Cl.Cl
- LD50 [8]: 670 µmol/kg
- ID75 (Cavia porcellus): 108 µM/kg
- LD50 [9]: 370 µmol/kg

SMILES: Cl.Cl.NC(=O)c1ccc(NC(=O)CCN2CCN(c3ccccn3)CC2)cc1
- LD50 [10]: > 6400 µmol/kg
- ED50 (Rattus norvegicus [11]): > 212 µmol/kg
- ED50 (Rattus norvegicus [12]): 124 µmol/kg
- LD50 (Mus musculus): Not Active
- ID75 (Cavia porcellus): 0.3 µM/kg

SMILES: CCC(=O)Nc1ccc(NC(=O)CCN2CCN(c3ccccn3)CC2)cc1.Cl.Cl
- LD50 [13]: 1050 µmol/kg
- LD50 [14]: 1530 µmol/kg
- ID75 (Cavia porcellus): 0.23 µM/kg
- ED50 (Rattus norvegicus [15]): 147 µmol/kg

SMILES: COc1cccc(NC(=O)CCN2CCN(c3ccccn3)CC2)c1.Cl.Cl
- LD50 [16]: 1180 µmol/kg
- LD50 [17]: 7100 µmol/kg
- ED50 (Rattus norvegicus [18]): > 118 µmol/kg
- ID75 (Cavia porcellus): 0.56 µM/kg

SMILES: C=CCOC(=O)CCN1CCN(c2ccccn2)CC1.Cl.Cl
- LD50 [10]: > 8610 µmol/kg
- LD50 [19]: 1030 µmol/kg
- ED50 (Rattus norvegicus [11]): 11.5 µmol/kg
- ED50 (Rattus norvegicus [20]): 330 µmol/kg

SMILES: Cl.Cl.N#Cc1ccc(NC(=O)CCN2CCN(c3ccccn3)CC2)cc1
- LD50 [21]: 390 µmol/kg
- LD50 [22]: 620 µmol/kg
- ED50 (Rattus norvegicus [18]): > 39 µmol/kg
- ID75 (Cavia porcellus): 0.64 µM/kg

SMILES: CCOC(=O)c1ccc(NC(=O)CCN2CCN(c3ccccn3)CC2)cc1.Cl.Cl
- inhibition in vivo at 22 µmol/kg (Rattus norvegicus [23]): 83%
- LD50 [24]: 660 µmol/kg
- LD50 [25]: 920 µmol/kg
- ID75 (Cavia porcellus): 0.17 µM/kg
- ED50 (Rattus norvegicus [26]): 30 µmol/kg
- ED50 (Rattus norvegicus [27]): 107 µmol/kg

SMILES: Cl.Cl.O=C(CCN1CCN(c2ccccn2)CC1)Nc1cccc([N+](=O)[O-])c1
- ED50 (Rattus norvegicus [28]): 137 µmol/kg
- LD50 [29]: 2070 µmol/kg
- LD50 [30]: 420 µmol/kg
- ED50 (Rattus norvegicus [31]): 58 µmol/kg
- inhibition in vivo at 23 µmol/kg (Rattus norvegicus [32]): 87%
- ID75 (Cavia porcellus): 0.37 µM/kg
